Active and inactive are the calls of the source. The calls are words filed in the database; no cut-off is given here.
Experiments:
K562 [1] = test: Induction of apoptosis in human K562 cells assessed as total necrotic cells by Annexin V-FITC/propidium iodide staining based flow cytometry (reference value: 0.23%); format: functional
K562 [2] = test: Cell cycle arrest in human K562 cells assessed as total cell levels at S phase at IC50 after 72 hrs by propidium iodide staining based flow cytometry (reference value: 36.49%); format: functional
K562 [3] = test: Cell cycle arrest in human K562 cells assessed as accumulation at G2/M phase at IC50 after 72 hrs by propidium iodide staining based flow cytometry (reference value: 19.01%); format: functional
K562 [4] = test: Cytotoxicity against human K562 cells assessed as reduction in cell viability after 72 hrs by MTT assay; format: functional, cell-based; conditions: K562, 72 h
Raji = test: Cytotoxicity against human Raji cells assessed as reduction in cell viability after 72 hrs by MTT assay; format: functional, cell-based
K562 [5] = test: Induction of apoptosis in human K562 cells assessed as gated necrotic cells by Annexin V-FITC/propidium iodide staining based flow cytometry (reference value: 0.24%); format: functional
K562 [6] = test: Induction of apoptosis in human K562 cells assessed as specific apoptosis by Annexin V-FITC/propidium iodide staining based flow cytometry; format: functional; design: concentration or dose not given beside the values
K562 [7] = test: Cell cycle arrest in human K562 cells assessed as total cell levels at M4 phase at IC50 after 72 hrs by propidium iodide staining based flow cytometry (reference value: 0.50%); format: functional
Jurkat = test: Cytotoxicity against human Jurkat cells assessed as reduction in cell viability after 72 hrs by MTT assay; format: functional, cell-based
K562 [8] = test: Cell cycle arrest in human K562 cells assessed as accumulation at sub G1 phase at IC50 after 72 hrs by propidium iodide staining based flow cytometry (reference value: 1.48%); format: functional
K562 [9] = test: Induction of apoptosis in human K562 cells assessed as increase in Bax expression level by Western blot analysis; format: functional, cell-based
How it was run: (§1)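 Western blot of treated K562 cells for Bcl-2, Bax, activated caspase 3 and cleaved PARP (85 kDa fragment). Blots developed by ECL, with band expression quantified by densitometry against an untreated control sample.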

A549 = test: Cytotoxicity against human A549 cells assessed as reduction in cell viability after 72 hrs by MTT assay; format: functional, cell-based; conditions: A549, 72 h
HeLa = test: Cytotoxicity against human HeLa cells assessed as reduction in cell viability after 72 hrs by MTT assay; format: functional, cell-based
MRC5 = test: Cytotoxicity against human MRC5 cells assessed as reduction in cell viability after 72 hrs by MTT assay; format: cell-based; conditions: MRC5, 72 h
K562 [10] = test: Induction of apoptosis in human K562 cells assessed as specific necrosis by Annexin V-FITC/propidium iodide staining based flow cytometry; format: functional; design: concentration or dose not given beside the values
K562 [11] = test: Cell cycle arrest in human K562 cells assessed as total cell levels at G0/G1 phase at IC50 after 72 hrs by propidium iodide staining based flow cytometry (reference value: 39.97%); format: functional
K562 [12] = test: Induction of apoptosis in human K562 cells assessed as gated viable cells by Annexin V-FITC/propidium iodide staining based flow cytometry (reference value: 95.78%); format: functional
K562 [13] = test: Induction of apoptosis in human K562 cells assessed as gated late apoptotic cells by Annexin V-FITC/propidium iodide staining based flow cytometry (reference value: 0.88%); format: functional
K562 [14] = test: Induction of apoptosis in human K562 cells assessed as total late apoptotic cells by Annexin V-FITC/propidium iodide staining based flow cytometry (reference value: 0.77%); format: functional
HL-60 = test: Cytotoxicity against human HL60 cells assessed as reduction in cell viability after 72 hrs by MTT assay; format: functional, cell-based; conditions: HL-60, 72 h
MCF7 = test: Cytotoxicity against human MCF7 cells assessed as reduction in cell viability after 72 hrs by MTT assay; format: functional, cell-based; conditions: MCF7, 72 h
K562 [15] = test: Induction of apoptosis in human K562 cells assessed as total early apoptotic cells by Annexin V-FITC/propidium iodide staining based flow cytometry (reference value: 3.07%); format: functional
K562 [16] = test: Cell cycle arrest in human K562 cells assessed as accumulation at S phase at IC50 after 72 hrs by propidium iodide staining based flow cytometry (reference value: 41.03%); format: functional
MDA-MB-231 = test: Cytotoxicity against human MDA-MB-231 cells assessed as reduction in cell viability after 72 hrs by MTT assay; format: functional, cell-based; conditions: MDA-MB-231, 72 h
K562 [17] = test: Cell cycle arrest in human K562 cells assessed as accumulation at G0/G1 phase at IC50 after 72 hrs by propidium iodide staining based flow cytometry (reference value: 38.48%); format: functional
K562 [18] = test: Induction of apoptosis in human K562 cells assessed as gated early apoptotic cells by Annexin V-FITC/propidium iodide staining based flow cytometry (reference value: 3.18%); format: functional
K562 [19] = test: Induction of apoptosis in human K562 cells assessed as decrease in Bcl-2 expression level by Western blot analysis; format: functional, cell-based; how it was run: as §1
K562 [20] = test: Induction of apoptosis in human K562 cells assessed as total viable cells by Annexin V-FITC/propidium iodide staining based flow cytometry (reference value: 92.45%); format: functional
K562 [21] = test: Cell cycle arrest in human K562 cells assessed as total cell levels at G2/M phase at IC50 after 72 hrs by propidium iodide staining based flow cytometry (reference value: 14.31%); format: functional

Structure (SMILES)	Activity (K562 [1])	Activity (K562 [2])	Activity (K562 [3])	IC50 (K562 [4])	IC50 (Raji)	Activity (K562 [5])	Activity (K562 [6])	Activity (K562 [7])	IC50 (Jurkat)	Activity (K562 [8])	Activity (K562 [9])	IC50 (A549)	IC50 (HeLa)	IC50 (MRC5)	Activity (K562 [10])	Activity (K562 [11])	Activity (K562 [12])	Activity (K562 [13])	Activity (K562 [14])	IC50 (HL-60)	further results
O=C1C=C[C@]2(C[C@H](OC(=O)/C=C/c3ccccc3)[C@@H](c3ccccc3)O2)O1	0.05%	28.7%	23.78%	20.7 µM	6.68 µM	0.09%	83.35%	25.37%	0.21 µM	28.63%	Active	14.6 µM	1.15 µM	> 100 µM	4.06%	14.21%	15.88%	4.92%	3.27%	10 µM	IC50 (MCF7): 1.65 µM; Activity (K562 [15]): 59.12%; Activity (K562 [16]): 31.55%; IC50 (MDA-MB-231): 5.45 µM; Activity (K562 [17]): 16.04%; Activity (K562 [18]): 79.11%; Activity (K562 [19]): Active; Activity (K562 [20]): 3.9%; Activity (K562 [21]): 21.08%
O=C1C=C[C@]2(C[C@H](OC(=O)/C=C/c3ccc(F)cc3)[C@H](c3ccccc3)O2)O1	0.23%	31.52%	24.82%	9.05 µM	17.3 µM	0.36%	85.69%	4.05%	15.4 µM	14.87%	Active	1.21 µM	12 µM	> 100 µM	3.78%	19.29%	13.78%	2.62%	1.7%	12 µM	IC50 (MCF7): 15.6 µM; Activity (K562 [15]): 60.46%; Activity (K562 [16]): 37.11%; IC50 (MDA-MB-231): 1.02 µM; Activity (K562 [17]): 23.2%; Activity (K562 [18]): 83.24%; Activity (K562 [19]): Active; Activity (K562 [20]): 2.45%; Activity (K562 [21]): 29.05%
O=C1C=C[C@]2(C[C@H](O)[C@H](c3ccccc3)O2)O1	1.07%	13.07%	66.56%	1.21 µM	8.84 µM	1.25%	7.78%	0.6%	1.01 µM	1.09%	Active	35.2 µM	35.4 µM	> 100 µM	2.84%	11.56%	87.3%	8.1%	6.94%	6.11 µM	IC50 (MCF7): 11 µM; Activity (K562 [15]): 2.87%; Activity (K562 [16]): 17.17%; IC50 (MDA-MB-231): 45.1 µM; Activity (K562 [17]): 15.18%; Activity (K562 [18]): 3.35%; Activity (K562 [19]): Active; Activity (K562 [20]): 74.8%; Activity (K562 [21]): 51.44%
COc1ccc(/C=C/C(=O)O[C@H]2C[C@]3(C=CC(=O)O3)O[C@@H]2c2ccccc2)cc1	0.2%	32.71%	34.45%	2.12 µM	89.7 µM	0.27%	37.78%	2.67%	58.1 µM	3.39%	Active	33.6 µM	3.34 µM	> 100 µM	3.86%	16.74%	59.39%	2.92%	2.17%	8.67 µM	IC50 (MCF7): 3.14 µM; Activity (K562 [15]): 27.83%; Activity (K562 [16]): 41.08%; IC50 (MDA-MB-231): > 100 µM; Activity (K562 [17]): 21.08%; Activity (K562 [18]): 37.43%; Activity (K562 [19]): inactive; Activity (K562 [20]): 44.16%; Activity (K562 [21]): 27.1%
O=C1C=C[C@@]2(C[C@H](OC(=O)/C=C/c3ccccc3)[C@@H](c3ccccc3)O2)O1	0.02%	13.85%	5.34%	20.5 µM	2.38 µM	0.03%	86.01%	54.83%	87.6 µM	56.93%	Active	28.1 µM	0.58 µM	> 100 µM	4.12%	21.87%	12.84%	4.67%	3.48%	5.61 µM	IC50 (MCF7): 0.58 µM; Activity (K562 [15]): 68.98%; Activity (K562 [16]): 14.63%; IC50 (MDA-MB-231): 3.45 µM; Activity (K562 [17]): 23.1%; Activity (K562 [18]): 82.46%; Activity (K562 [19]): Active; Activity (K562 [20]): 2.12%; Activity (K562 [21]): 5.03%
O=C1C=C[C@@]2(C[C@H](OC(=O)/C=C/c3ccc(F)cc3)[C@@H](c3ccccc3)O2)O1	0.52%	30.81%	22.5%	1.05 µM	55.4 µM	0.54%	4.02%	2.31%	22.2 µM	2.61%	Active	25.5 µM	2.21 µM	> 100 µM	3.58%	36.51%	91.63%	1.38%	1.33%	4.48 µM	IC50 (MCF7): 21.5 µM; Activity (K562 [15]): 6.24%; Activity (K562 [16]): 33.71%; IC50 (MDA-MB-231): > 100 µM; Activity (K562 [17]): 41.18%; Activity (K562 [18]): 6.46%; Activity (K562 [19]): Active; Activity (K562 [20]): 88.51%; Activity (K562 [21]): 19.95%
O=C1C=C[C@]2(C[C@H](OC(=O)/C=C/c3ccc([N+](=O)[O-])cc3)[C@H](c3ccccc3)O2)O1	0.68%	27.16%	19.98%	14.3 µM	11.8 µM	3.37%	81.97%	18.7%	10.2 µM	20.43%	Active	3.12 µM	11.5 µM	> 100 µM	0.64%	27.84%	13.94%	3.87%	0.78%	4.32 µM	IC50 (MCF7): 7.55 µM; Activity (K562 [15]): 15.89%; Activity (K562 [16]): 29.17%; IC50 (MDA-MB-231): 4.48 µM; Activity (K562 [17]): 30.42%; Activity (K562 [18]): 78.82%; Activity (K562 [19]): Active; Activity (K562 [20]): 2.81%; Activity (K562 [21]): 18.29%
COc1ccc(/C=C/C(=O)O[C@H]2C[C@]3(C=CC(=O)O3)O[C@H]2c2ccccc2)cc1	0.36%	24.97%	27.85%	12.8 µM	8.69 µM	0.37%	2.28%	3.06%	14.2 µM	3.41%	Active	1.58 µM	12.8 µM	> 100 µM	3.76%	37.38%	93.46%	0.78%	0.76%	8.67 µM	IC50 (MCF7): 11.2 µM; Activity (K562 [15]): 5.27%; Activity (K562 [16]): 27.14%; IC50 (MDA-MB-231): 2.64 µM; Activity (K562 [17]): 41.6%; Activity (K562 [18]): 5.39%; Activity (K562 [19]): inactive; Activity (K562 [20]): 91.39%; Activity (K562 [21]): 25.02%

Source: ChEMBL document CHEMBL4033643, “Synthesis and in vitro antitumour activity of crassalactone D, its stereoisomers and novel cinnamic ester derivatives” (Eur J Med Chem, 2017)
